One data set concerns the target MC1 receptor (Homo sapiens, UniProt Q01726). Briefly: In vitro competitive binding, MC1 receptor, M21 human melanoma cells, ^125I-. In a few lines:
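Intact M21 cells (1.5×10^5/well) were incubated for 2 h at 37 °C with ~30,000 cpm 125I-(Tyr2)-NDP-MSH plus 10−12 to 10−5 M test compound. Medium was MEM with 25 mM HEPES pH 7.4, 0.2% BSA and 0.3 mM 1,10-phenanthroline. Cells were rinsed twice with ice-cold 0.2% BSA/0.01 M PBS pH 7.4, lysed in 1 N NaOH for 5 min and gamma counted. Triplicate; IC50 calculated.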

A further data set addresses αvβ3 integrin receptor (Homo sapiens, UniProt P05106+P06756). It counts as binding. In outline: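 M21 cells (1×10^5/well) were placed on 0.65 µm filter plates and incubated for 2 h at 25 °C with ~30,000 cpm 125I-echistatin and 10−11 to 10−4 M test compound. The binding medium was HEPES-buffered MEM pH 7.4 with BSA and phenanthroline. Bound and free ligand were separated by vacuum filtration with two ice-cold BSA/PBS pH 7.4 rinses, and the PVDF filters were gamma counted. Triplicate; IC50 calculated.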

Data set [1] has as its system M21 human melanoma-xenografted nude mice. Conditions: mouse, in vivo; cited from earlier work.

The values below come from paper PMC4361317 (Nuclear medicine and biology, 2014).

“Also recorded” adds a separate entry of the source. Where a SMILES comes first, the peptide text is derived from it. Bridges are numbered along the chain shown (N, C = ends). [ ]: non-standard residue; d: D form. Aoc = NCCCCCCCC(=O)O

As a reminder, the IC50 is the concentration that inhibits the measured activity by half.

Take `CC(C)[C@H](NC(=O)[C@@H]1CCCN1C(=O)[C@H](CCCNC(=N)N)NC(=O)[C@H](CS)NC(=O)[C@H](Cc1c[nH]c2ccccc12)NC(=O)[C@H](CCCNC(=N)N)NC(=O)[C@@H](Cc1ccccc1)NC(=O)[C@H](Cc1c[nH]cn1)NC(=O)[C@H](CCC(=O)O)NC(=O)[C@H](CS)NC(=O)[C@H](CS)NC(=O)CCCCCCCNC(=O)[C@@H]1CC(=O)N[C@@H](CCCNC(=N)N)C(=O)NCC(=O)N[C@@H](CC(=O)O)C(=O)N[C@H](Cc2ccc(O)cc2)C(=O)N1)C(N)=O` [RGD-Aoc-(Arg^11)CCMSH] (RGD[dY]D[Aoc]CCEH[dF]RWCRPV-NH2; lactam N-5): the figures for the IC50 at MC1 receptor and against αvβ3 integrin receptor were 1.5 ± 0.2 nM and 1130 ± 26 nM, respectively. Also, on MC1 receptor (M21 cells), the “MC1 receptor binding affinity, compared with RGD-PEG2-(Arg^11)CCMSH” value is recorded as “stronger receptor binding affinity; also recorded: slightly stronger binding affinities”. Moreover, on αvβ3 integrin receptor (M21 cells), the “binding affinity for αvβ3 integrin receptor (in words)” value was “low micromolar range”. Further, on αvβ3 integrin receptor (M21 cells), the “αvβ3 integrin receptor binding affinity, compared with RGD-PEG2-(Arg^11)CCMSH” value is “stronger receptor binding affinity; also recorded: slightly stronger binding affinities”.
For “cyclic(Arg-Gly-Asp-DTyr-Asp)-Lys-(^99mTc-[Cys^3,4,10, D-Phe^7, Arg^11]α-MSH3–13) (bicyclic or more) [^99mTc-RGD-Lys-(Arg^11)CCMSH]”, in data set [1], the “melanoma uptake relative to ^99mTc-RAD-Lys-(Arg^11)CCMSH” value is given as 2.5 times and the “melanoma uptake relative to ^99mTc-RGD-Lys-(Arg^11)CCMSHscramble” value is 2.2 times.
